Series [1] in a line: Clearance in rat at 2 mg/kg, iv. Further details: dose 2 mg/kg, route intravenous. The following applies: in vivo. Type of series: ADME, organism-based. Summed up: (§1)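 Rats dosed intravenously at 2 mg/kg in a solution of 5% DMA and 30% PEG 400.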
A short description of series [2]: AUC in rat at 10 mg/kg, po. Type of series: ADME, organism-based. Also on record: dose 10 mg/kg, route oral. The following applies: plasma. A digest of the protocol: (§2)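 Oral dose of 10 mg/kg given as a suspension in aqueous 0.5% CMC/0.25% Tween 80. Plasma AUC, Cmax and Tmax were taken from the oral arm. Bioavailability was derived against the intravenous arm in the same species.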

Series [3] has as its target c-Jun N-terminal kinase, JNK (Homo sapiens, UniProt P45983+P53779+P45984). As to the kind of experiment: Inhibition of JNK-mediated GST tagged c-Jun phosphorylation in human Jurkat T cells compound treated for 30 mins prior anisomycin stimulation measured after 40 mins by fluorescence spectrophotometry. Type of series: cell-based.
The target in series [4] is Mitogen-activated protein kinase 8 (Homo sapiens, UniProt P45983). In words: Inhibition of hexa-His-tagged JNK1 expressed in baculoviral system using GST-tagged c-Jun as substrate preincubated for 15 mins prior ATP addition measured after 60 mins by scintillation counting.
The nature of series [5]: Oral bioavailability in rat. Type of series: ADME, organism-based. Conditions: in vivo.
In series [6] the target is Mitogen-activated protein kinase 14 (Homo sapiens, UniProt Q16539). As to the kind of experiment: Inhibition of p38alpha using myelin basic protein as substrate preincubated for 15 mins prior ATP addition measured after 60 mins by scintillation counting.
Series [7] can be described thus: Oral bioavailability in dog at 10 mg/kg. Type of series: ADME, organism-based, Canis lupus familiaris. The following applies: in vivo. Summed up: as §2
Series [8] is described as follows: AUC in po dosed rat. Type of series: ADME, organism-based. Conditions: plasma.
The next series concerns Rattus norvegicus. In words: Antiinflammatory activity in CD rat assessed as inhibition of LPS-stimulated TNFalpha production at 30 mg/kg, po administered 1 hr prior LPS challenge measured after 90 mins by ELISA. Type of series: functional. Summed up: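 Acute PK-PD model in rats: compound given by oral gavage at 10 or 30 mg/kg, then lipopolysaccharide injected, and plasma TNF-alpha release measured.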

A short description of series [9]: AUC in dog at 1 mg/kg, iv. Type of series: ADME, organism-based, Canis lupus familiaris, Plasma. Further details: dose 1 mg/kg, route intravenous. The following applies: plasma.
Series [10] can be described thus: AUC in cynomolgus monkey at 1 mg/kg, iv. Also on record: dose 1 mg/kg, route intravenous. Type of series: ADME, organism-based, Macaca fascicularis. Conditions: plasma. Summed up: (§3)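 Intravenous dose of 1 mg/kg given to monkeys in a solution of 5% DMA and 95% isotonic citrate buffer (50 mM, pH 5.0).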
A short description of series [11]: Volume of distribution at steady state in dog at 1 mg/kg, iv. Conditions: in vivo, read-out: Vdss. Also on record: dose 1 mg/kg, route intravenous. Type of series: ADME, organism-based, Canis lupus familiaris.
A short description of series [12]: Mean residence time in dog at 1 mg/kg, iv. Type of series: ADME, organism-based, Canis lupus familiaris. Further details: dose 1 mg/kg, route intravenous. Conditions: in vivo.
The nature of series [13]: Oral bioavailability in cynomolgus monkey at 10 mg/kg. Type of series: ADME, organism-based, Macaca fascicularis. The following applies: in vivo. A digest of the protocol: as §2
Series [14] in a line: Volume of distribution at steady state in rat at 2 mg/kg, iv. The following applies: in vivo, read-out: Vdss. Also on record: dose 2 mg/kg, route intravenous. Type of series: ADME, organism-based. Summed up:
as §1

Series [15] can be described thus: AUC in rat at 2 mg/kg, iv. Further details: dose 2 mg/kg, route intravenous. Type of series: ADME, organism-based. Conditions: plasma. A digest of the protocol:
as §1

The nature of series [16]: Clearance in cynomolgus monkey at 1 mg/kg, iv. Type of series: ADME, organism-based, Macaca fascicularis. The following applies: in vivo. Further details: dose 1 mg/kg, route intravenous. A digest of the protocol: as §3
Series [17] is described as follows: Mean residence time in cynomolgus monkey at 1 mg/kg, iv. Further details: dose 1 mg/kg, route intravenous. The following applies: in vivo. Type of series: ADME, organism-based, Macaca fascicularis. A digest of the protocol:
as §3

Series [18] is described as follows: Cmax in rat at 10 mg/kg, po. Type of series: ADME, organism-based. Also on record: dose 10 mg/kg, route oral. The following applies: in vivo. Summed up:
as §2

The nature of series [19]: AUC in dog at 10 mg/kg, po. Conditions: plasma. Type of series: ADME, organism-based, Canis lupus familiaris, Plasma. Further details: dose 10 mg/kg, route oral. Summed up:
as §2

Series [20] can be described thus: Clearance in dog at 1 mg/kg, iv. Conditions: in vivo. Type of series: ADME, organism-based, Canis lupus familiaris. Also on record: dose 1 mg/kg, route intravenous.
Series [21] addresses Mitogen-activated protein kinase 10 (Homo sapiens, UniProt P53779). In words: Inhibition of hexa-His-tagged JNK3 expressed in baculoviral system using GST-tagged cJun as substrate preincubated for 15 mins prior ATP addition measured after 60 mins by scintillation counting.
The target in series [22] is Mitogen-activated protein kinase 9 (Homo sapiens, UniProt P45984). As to the kind of experiment: Inhibition of hexa-His-tagged JNK2 expressed in baculoviral system using GST-tagged cJun as substrate preincubated for 15 mins prior ATP addition measured after 60 mins by scintillation counting.
Series [23] in a line: Volume of distribution at steady state in cynomolgus monkey at 1 mg/kg, iv. Type of series: ADME, organism-based, Macaca fascicularis. Further details: dose 1 mg/kg, route intravenous. The following applies: in vivo, read-out: Vdss. A digest of the protocol: as §3
Series [24] in a line: AUC in cynomolgus monkey at 10 mg/kg, po. Type of series: ADME, organism-based, Macaca fascicularis. Also on record: dose 10 mg/kg, route oral. Conditions: plasma. A digest of the protocol: as §2
A short description of series [25]: Cmax in cynomolgus monkey at 10 mg/kg, po. Type of series: ADME, organism-based, Macaca fascicularis. Also on record: dose 10 mg/kg, route oral. The following applies: in vivo. A digest of the protocol: as §2
A short description of series [26]: Tmax in rat at 10 mg/kg, po. Type of series: ADME, organism-based. Further details: dose 10 mg/kg, route oral. Conditions: in vivo. Summed up: as §2
Series [27] is described as follows: Oral bioavailability in rat at 10 mg/kg. Conditions: in vivo. Type of series: ADME, organism-based. A digest of the protocol:
as §2

The nature of series [28]: Cmax in dog at 10 mg/kg, po. Type of series: ADME, organism-based, Canis lupus familiaris. Also on record: dose 10 mg/kg, route oral. Conditions: in vivo. Summed up: as §2
The nature of series [29]: Tmax in dog at 10 mg/kg, po. Type of series: ADME, organism-based, Canis lupus familiaris. Also on record: dose 10 mg/kg, route oral. The following applies: in vivo. Summed up: as §2
Series [30] can be described thus: Mean residence time in rat at 2 mg/kg, iv. Conditions: in vivo. Further details: dose 2 mg/kg, route intravenous. Type of series: ADME, organism-based. Summed up:
as §1

A short description of series [31]: Tmax in cynomolgus monkey at 10 mg/kg, po. Further details: dose 10 mg/kg, route oral. Type of series: ADME, organism-based, Macaca fascicularis. Conditions: in vivo. A digest of the protocol:
as §2

Mitogen-activated protein kinase 8, sequence (P45983 whole entry): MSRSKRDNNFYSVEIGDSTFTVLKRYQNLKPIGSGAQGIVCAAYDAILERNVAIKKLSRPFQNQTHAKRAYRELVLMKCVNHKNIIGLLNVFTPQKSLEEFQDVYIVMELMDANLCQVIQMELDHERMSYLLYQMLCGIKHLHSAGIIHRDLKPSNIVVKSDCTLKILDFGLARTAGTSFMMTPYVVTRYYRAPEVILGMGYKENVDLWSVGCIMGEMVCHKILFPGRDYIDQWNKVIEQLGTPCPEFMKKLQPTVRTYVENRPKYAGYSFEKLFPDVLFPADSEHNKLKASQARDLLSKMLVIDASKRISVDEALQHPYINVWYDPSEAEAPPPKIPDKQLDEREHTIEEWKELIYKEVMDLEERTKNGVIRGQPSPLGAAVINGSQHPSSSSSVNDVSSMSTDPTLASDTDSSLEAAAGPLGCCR
Mitogen-activated protein kinase 14, sequence (Q16539 whole entry): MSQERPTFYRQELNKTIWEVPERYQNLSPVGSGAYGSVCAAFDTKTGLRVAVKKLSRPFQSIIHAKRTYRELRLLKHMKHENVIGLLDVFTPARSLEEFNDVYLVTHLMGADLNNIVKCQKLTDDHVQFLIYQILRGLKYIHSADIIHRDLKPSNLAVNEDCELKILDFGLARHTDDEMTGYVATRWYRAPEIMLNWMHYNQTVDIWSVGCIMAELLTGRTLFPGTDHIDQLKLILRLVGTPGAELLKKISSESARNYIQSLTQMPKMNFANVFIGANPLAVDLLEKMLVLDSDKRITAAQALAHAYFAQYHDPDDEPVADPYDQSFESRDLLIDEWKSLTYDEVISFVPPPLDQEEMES
Mitogen-activated protein kinase 9, sequence (P45984 whole entry): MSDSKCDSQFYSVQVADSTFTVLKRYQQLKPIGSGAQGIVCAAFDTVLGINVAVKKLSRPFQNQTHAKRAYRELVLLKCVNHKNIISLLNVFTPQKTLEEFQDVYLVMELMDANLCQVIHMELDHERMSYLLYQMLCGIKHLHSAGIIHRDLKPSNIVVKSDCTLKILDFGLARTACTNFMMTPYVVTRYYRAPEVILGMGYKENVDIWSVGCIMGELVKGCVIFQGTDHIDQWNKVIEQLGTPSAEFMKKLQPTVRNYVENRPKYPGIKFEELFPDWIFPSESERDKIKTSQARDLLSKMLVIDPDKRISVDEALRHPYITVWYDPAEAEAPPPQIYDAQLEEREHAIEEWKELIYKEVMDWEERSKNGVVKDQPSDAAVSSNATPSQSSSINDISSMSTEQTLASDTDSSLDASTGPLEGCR
Mitogen-activated protein kinase 10, sequence (P53779 whole entry): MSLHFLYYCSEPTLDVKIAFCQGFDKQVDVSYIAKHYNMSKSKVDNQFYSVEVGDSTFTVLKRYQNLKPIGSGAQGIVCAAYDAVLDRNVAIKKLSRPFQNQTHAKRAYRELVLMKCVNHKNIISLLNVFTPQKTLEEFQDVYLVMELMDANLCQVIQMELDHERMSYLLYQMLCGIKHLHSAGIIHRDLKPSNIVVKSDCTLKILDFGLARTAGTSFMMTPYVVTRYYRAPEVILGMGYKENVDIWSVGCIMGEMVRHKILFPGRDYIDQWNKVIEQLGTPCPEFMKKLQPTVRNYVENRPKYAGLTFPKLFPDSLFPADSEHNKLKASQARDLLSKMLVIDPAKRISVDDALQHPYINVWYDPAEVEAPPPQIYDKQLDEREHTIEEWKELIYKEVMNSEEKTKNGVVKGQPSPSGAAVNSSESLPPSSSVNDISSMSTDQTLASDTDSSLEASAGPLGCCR

`O[C@H]1CC[C@H](Nc2ncc3nc(Nc4ccc(F)cc4F)n(C4CCOCC4)c3n2)CC1` had a clearance in series [1] of 21 mL/min/kg. Also, in series [2], the AUC was determined as 12 µM·h. The IC50 in [3] turned out to be 0.86 µM; in series [4] it was 0.39 µM; in series [6] it was 2.7 µM. In series [5], this compound displayed a bioavailability of 70%.
In series [6], `O[C@H]1CC[C@H](Nc2ncc3nc(Nc4c(F)cc(F)cc4F)n([C@@H]4CCOC4)c3n2)CC1` showed a half-maximal inhibitory concentration (IC50) greater than 3 µM.
With `CC(C)(O)[C@H]1CC[C@@H](c2ncc3nc(Nc4ccc(F)cc4F)n(C4CCOCC4)c3n2)C1`, the IC50 is 1.7 µM in series [3], 1.3 µM in [4] and greater than 3 µM in [6].
Compound `CC(C)Nc1ncc2nc(Nc3c(F)cc(F)cc3F)n([C@H]3CC[C@@H](C(=O)NC4CC4)CC3)c2n1` showed a clearance in series [1] of 31 mL/min/kg. Further, the values for the bioavailability in series [7] and in series [5] were 20% and 42%, respectively. Moreover, the concentration for half-maximal inhibition (IC50) in [3] stood at 0.2 µM; in series [4] it was 0.079 µM; in [6], 6.2 µM. The AUC in series [8] turned out to be 4.7 µM·h. Moreover, in the series on Rattus norvegicus, the inhibition in vivo at 30 mg/kg was 92%.
With `Fc1ccc(Nc2nc3cnc(C4CCOCC4)nc3n2C2CCCC2)c(F)c1`, the IC50 was 0.9 µM in [4] and 0.23 µM in series [6].
On to `CC(C)Nc1ncc2nc(Nc3c(F)cc(F)cc3F)n([C@H]3CC[C@@H](C(N)=O)CC3)c2n1`, for which the clearance in series [1] is 25 mL/min/kg. Further, the IC50 in series [3] stood at 0.2 µM; in series [4], 0.12 µM; in [6] it was 0.16 µM. In addition, in series [8], the AUC is 5 µM·h. Also, the bioavailability in series [5] is 32%. Moreover, the inhibition in vivo at 30 mg/kg in the series on Rattus norvegicus is 96%.
Turning to `N[C@H]1CC[C@H](Nc2ncc3nc(Nc4ccc(F)cc4F)n(C4CCCC4)c3n2)CC1`, the clearance in [1] is 66 mL/min/kg. The compound further gave an AUC in series [2] of 0.36 µM·h. Further, the bioavailability in series [5] came to 8%.
In the case of `CC(C)Nc1ncc2nc(Nc3c(F)cc(F)cc3F)n([C@H]3CC[C@@H](C(=O)N4CCOCC4)CC3)c2n1`, the clearance in series [1] was found to be 26 mL/min/kg. The IC50 in [3] amounted to 0.23 µM; in [4] it was 0.063 µM; in series [6] it was 6.4 µM. Moreover, in series [8], the AUC turned out to be 2.4 µM·h. The compound also gave a bioavailability in series [5] of 20%. For the same compound, the inhibition in vivo at 30 mg/kg with Rattus norvegicus stood at 58%.
As to `CC(C)(O)[C@H]1CC[C@H](Nc2ncc3nc(Nc4ccc(F)cc4F)n(C4CCCC4)c3n2)CC1`, the figures for the IC50 in [3], in series [4] and in series [6] were 1.8 µM, 0.17 µM and 0.29 µM, respectively.
Take `O[C@H]1CC[C@H](Nc2ncc3nc(Nc4ccc(F)cc4F)n(C4CCCC4)c3n2)CC1`: the clearance in series [1] was 59 mL/min/kg. In series [2], this compound gave an AUC of 2.7 µM·h. Besides, the IC50 in [3] worked out at 0.44 µM; in series [4], 0.12 µM; in series [6], 0.56 µM. In [5], this compound came in with a bioavailability of 68%.
For the compound `CNC(=O)[C@H]1CC[C@H](Nc2ncc3nc(Nc4c(F)cc(F)cc4F)n([C@H]4CCOC4)c3n2)CC1`, the AUC worked out at 1.4 µM·h in series [9]; 4.7 µM·h in series [10]; 2.9 µM·h in series [2]; 1.8 µM·h in series [15]; 3.3 µM·h in [19]; 23 µM·h in series [24]. Moreover, the Vd in series [11] is 1.4 L/kg; in [14] it was 2.5 L/kg; in [23] it was 0.8 L/kg. Moreover, the clearance in series [1] amounted to 39 mL/min/kg; in series [16], 7.1 mL/min/kg; in series [20], 24 mL/min/kg. The MRT in [12] was determined as 60 min; in [17], 108 min; in series [30], 66 min. The bioavailability is 24% in series [7], 48% in series [13], 33% in series [5] and 33% in series [27]. Besides, the IC50 was 0.091 µM in series [3]; 0.007 µM in [21]; 0.01 µM in [22]; 0.051 µM in series [4]; 4.2 µM in series [6]. For the same compound, the figures for the Cmax in [18], in [25] and in [28] were 1200 nM, 11000 nM and 860 nM, respectively. The Tmax in [26] is 42 min; in series [29] it was 40.2 min; in [31], 49.8 min.
Take `C[C@]1(O)CC[C@H](Nc2ncc3nc(Nc4ccc(F)cc4F)n(C4CCOCC4)c3n2)CC1`: the IC50 in series [3] was 2.5 µM; in series [4] it was 1.2 µM; in [6], greater than 3 µM.
For `CCO[C@H]1CC[C@H](Nc2ncc3nc(Nc4ccc(F)cc4F)n(C4CCOCC4)c3n2)CC1` the same measures were 1.6 µM, 0.54 µM and greater than 3 µM.
On to `CC(C)(O)[C@H]1CC[C@H](Nc2ncc3nc(Nc4ccc(F)cc4F)n(C4CCOCC4)c3n2)CC1`, for which the values for the half-inhibitory concentration (IC50) in [3], in series [4] and in [6] were 1.7 µM, 0.32 µM and 0.98 µM, respectively.
For `CS(=O)(=O)N[C@H]1CC[C@H](Nc2ncc3nc(Nc4ccc(F)cc4F)n(C4CCOCC4)c3n2)CC1`, the IC50 was 0.88 µM in [4] and 0.86 µM in series [6].

Values taken from ChEMBL document CHEMBL1949521, “Discovery of CC-930, an orally active anti-fibrotic JNK inhibitor” (Bioorg Med Chem Lett, 2012).
